From ChEMBL document CHEMBL4346672, “Antimicrobial and KPC/AmpC inhibitory activity of functionalized benzosiloxaboroles” (Eur J Med Chem, 2019)
≈ marks a conversion by molar mass, not a printed value. Calls of active or inactive are those of the source. The rule behind the calls is not given here.

Key:
[1] = system: Stenotrophomonas maltophilia; test: Antibacterial activity against Stenotrophomonas maltophilia ATCC 13637 measured after 18 hrs by CLSI broth dilution method; format: functional; conditions: ATCC 13637, 18 h
Method in brief: (§1)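 Broth MIC in Mueller-Hinton II broth following CLSI, compounds dissolved in DMSO. Strains subcultured twice on tryptic soy agar before testing. Growth read after 35 °C, 18 h.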

[2] = system: Stenotrophomonas maltophilia; test: Antibacterial activity against Stenotrophomonas maltophilia ATCC 13637 assessed as fold reduction of MIC in presence of efflux pump inhibitor PAbetaN incubated for 18 hrs by broth microdilution method; format: functional
Method in brief: (§2)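 MICs determined with and without PAβN at 50 mg/L in Mueller-Hinton broth containing 1 mM MgSO₄. 2-fold serial dilutions per CLSI. Fold change taken from the paired MICs after 35 °C, 18 h.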

Klebsiella pneumoniae [3] = test: Inhibition of beta lactamase KPC-3 in Klebsiella pneumoniae 81 assessed as potentiation of meropenem-induced antibacterial activity by measuring meropenem MIC at 16 mg/L incubated for 18 hrs by broth dilution method (reference value: […] mg/L)
Serratia marcescens = test: Antibacterial activity against Serratia marcescens ATCC 13880 measured after 18 hrs by CLSI broth dilution method; format: functional; conditions: ATCC 13880, 18 h; method in brief: as §1
Proteus mirabilis = test: Antibacterial activity against Proteus mirabilis ATCC 12453 assessed as fold reduction of MIC in presence of efflux pump inhibitor PAbetaN incubated for 18 hrs by broth microdilution method; format: functional; method in brief: as §2
[4] = Cytotoxicity against human MRC5 cells assessed as cell viability at 16 ug/ml incubated for 72 hrs by MTT assay; format: cell-based; conditions: read-out: Activity
Method in brief: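 MRC-5 pd30 human fibroblasts grown in MEM with 10% FBS, 2 mM L-glutamine, penicillin/streptomycin and 1% non-essential amino acids at 37 °C, 5% CO2. Exponentially growing cells trypsinized and seeded at 8×10^3 cells/well, then dosed 18 h later with 2-fold dilutions (0.5% DMSO final) for 72 h. MTT (1 mg/ml final) added for 1 h at 37 °C, formazan dissolved in DMSO, OD read at 570 nm. Four replicates, expressed as % viable versus control.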

Escherichia coli [5] = test: Antibacterial activity against Escherichia coli ATCC 25922 assessed as diameter of zone inhibition measured after 18 hrs by CLSI disc diffusion method; format: functional
Method in brief: (§3)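 Disc diffusion on Mueller-Hinton II agar. Compounds dissolved in DMSO. Strains stored at -80 °C and subcultured twice on tryptic soy agar before testing. Inhibition zones read after 35 °C, 18 h.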

Klebsiella pneumoniae [6] = test: Inhibition of beta lactamase KPC-2 in Klebsiella pneumoniae 75 assessed as potentiation of meropenem-induced antibacterial activity by measuring meropenem MIC at 16 mg/L incubated for 18 hrs by broth dilution method (reference value: […] mg/L)
Escherichia coli [7] = test: Antibacterial activity against Escherichia coli ATCC 25922 assessed as fold reduction of MIC in presence of efflux pump inhibitor PAbetaN incubated for 18 hrs by CLSI broth microdilution method; format: functional; method in brief: as §2
Klebsiella pneumoniae [8] = test: Inhibition of beta lactamase KPC-3 in Klebsiella pneumoniae 83 assessed as potentiation of ceftazidime-induced antibacterial activity by measuring ceftazidime MIC at 16 mg/L incubated for 18 hrs by broth dilution method (reference value: >[…] mg/L)
[9] = system: Meyerozyma guilliermondii; test: Antifungal activity against Candida guilliermondii IBA 155 assessed as decrease in fungal cell growth at 0.78 to 12.5 mg/L incubated for 24 hrs by CLSI broth dilution method; format: functional; conditions: IBA 155, 24 h
Method in brief: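 Yeast broth dilution in RPMI 1640 with 2% glucose, compounds in DMSO. Yeasts pre-grown on Sabouraud dextrose agar. Growth read after 35 °C, 24 h.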

[10] = system: Meyerozyma guilliermondii; test: Antifungal activity against Candida guilliermondii IBA 155 assessed as diameter of zone inhibition incubated for 24 hrs by CLSI disc diffusion method; format: functional
Method in brief: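 Yeast disc diffusion on Mueller-Hinton agar supplemented with 2% glucose and 0.5 mg/L methylene blue. Compounds in DMSO. Yeasts subcultured on Sabouraud dextrose agar before testing. Zones read after 35 °C, 24 h.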

Pseudomonas aeruginosa [11] = test: Inhibition of beta lactamase OXA-15 in Pseudomonas aeruginosa 852 assessed as potentiation of ceftazidime-induced antibacterial activity by measuring ceftazidime MIC at 16 mg/L incubated for 18 hrs by broth dilution method (reference value: >[…] mg/L)
Pseudomonas aeruginosa [12] = test: Antibacterial activity against Pseudomonas aeruginosa ATCC 27853 measured after 18 hrs by CLSI broth dilution method; format: functional; conditions: ATCC 27853, 18 h; method in brief: as §1
Burkholderia cepacia = test: Antibacterial activity against Burkholderia cepacia ATCC 25416 measured after 18 hrs by CLSI broth dilution method; format: functional; conditions: ATCC 25416, 18 h; method in brief: as §1
Klebsiella pneumoniae [13] = test: Antibacterial activity against Klebsiella pneumoniae ATCC 13883 assessed as fold reduction of MIC in presence of efflux pump inhibitor PAbetaN incubated for 18 hrs by broth microdilution method; format: functional; method in brief: as §2
[14] = system: Klebsiella pneumoniae ATCC BAA-1705; test: Inhibition of beta lactamase KPC in Klebsiella pneumoniae ATCC BAA 1705 assessed as potentiation of meropenem-induced antibacterial activity by measuring diameter of zone inhibition at 0.3 mg incubated for 18 hrs in presence of 10 ug meropenem by CLSI disc diffusion method (Rvb=[…] mm)
Acinetobacter baumannii = test: Antibacterial activity against Acinetobacter baumannii ATCC 19606 assessed as diameter of zone inhibition measured after 18 hrs by CLSI disc diffusion method; format: functional; method in brief: as §3
Enterococcus faecium [15] = test: Antibacterial activity against Enterococcus faecium ATCC 6057 measured after 18 hrs by CLSI broth dilution method; format: functional; conditions: ATCC 6057, 18 h; method in brief: as §1
Enterobacter cloacae = test: Antibacterial activity against Enterobacter cloacae DSM 6234 assessed as fold reduction of MIC in presence of efflux pump inhibitor PAbetaN incubated for 18 hrs by broth microdilution method; format: functional; method in brief: as §2
Enterococcus faecium [16] = test: Antibacterial activity against Enterococcus faecium ATCC 6057 assessed as diameter of zone inhibition measured after 18 hrs by CLSI disc diffusion method; format: functional; method in brief: as §3
Pseudomonas aeruginosa [17] = test: Antibacterial activity against Pseudomonas aeruginosa ATCC 27853 assessed as fold reduction of MIC in presence of efflux pump inhibitor PAbetaN incubated for 18 hrs microdilution method; format: functional; method in brief: as §2
Escherichia coli [18] = test: Inhibition of beta lactamase KPC-3 in Escherichia coli 82 TR assessed as potentiation of ceftazidime-induced antibacterial activity by measuring ceftazidime MIC at 16 mg/L incubated for 18 hrs by broth dilution method (reference value: […] mg/L)
Bacillus subtilis = test: Antibacterial activity against Bacillus subtilis ATCC 6633 assessed as diameter of zone inhibition measured after 18 hrs by CLSI disc diffusion method; format: functional; method in brief: as §3
Staphylococcus aureus = test: Bactericidal activity against Staphylococcus aureus ATCC 6538P measured after 18 hrs by CLSI broth dilution method; format: functional
Method in brief: (§4)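 Strains stored at -80 °C and subcultured twice on tryptic soy agar before testing. Compounds dissolved in DMSO. […] MBC then determined per CLSI recommendations.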

[19] = system: Staphylococcus epidermidis; test: Bactericidal activity against Staphylococcus epidermidis ATCC 12228 measured after 18 hrs by CLSI broth dilution method; format: functional; conditions: ATCC 12228, 18 h; method in brief: as §4
Enterococcus faecalis = test: Bactericidal activity against Enterococcus faecalis ATCC 29212 measured after 18 hrs by CLSI broth dilution method; format: functional; conditions: ATCC 29212, 18 h; method in brief: as §4

SMILES | MIC [1] [µg/mL] | fold change (FC) [2] | MIC (Klebsiella pneumoniae [3]) [µg/mL] | MIC (Serratia marcescens) [µg/mL] | fold change (FC) (Proteus mirabilis) | diameter of the inhibition zone (DIZ) (Escherichia coli [5]) | MIC (Klebsiella pneumoniae [6]) [µg/mL] | fold change (FC) (Escherichia coli [7]) | MIC (Klebsiella pneumoniae [8]) [µg/mL] | MIC [9] [µg/mL] | diameter of the inhibition zone (DIZ) [10] | MIC (Pseudomonas aeruginosa [12]) [µg/mL] | MIC (Burkholderia cepacia) [µg/mL] | fold change (FC) (Klebsiella pneumoniae [13]) | diameter of the inhibition zone (DIZ) (Acinetobacter baumannii) | MIC (Enterococcus faecium [15]) [µg/mL] | fold change (FC) (Enterobacter cloacae) | diameter of the inhibition zone (DIZ) (Enterococcus faecium [16]) [mm] | fold change (FC) (Pseudomonas aeruginosa [17]) | diameter of the inhibition zone (DIZ) (Bacillus subtilis) [mm] | other results
C[Si]1(C)OB(O)c2ccc(F)c(F)c21 | 200 (≈ 934 µM) | 16 | 8 | > 400 | 2 | inactive | 32 | 32 | > 64 | 3.12 (≈ 14.6 µM) | 30 mm | > 400 | > 400 | 16 | inactive | 100 (≈ 467 µM) | 32 | 18 | 32 | 28 | viability at 72 h, 16 ug/ml [4]: 99%; MIC (Pseudomonas aeruginosa [11]): > 64 µg/mL; inhibition zone (IZ) [14]: 14 mm; MIC (Escherichia coli [18]): 32 µg/mL
C[Si]1(C)OB(O)c2ccc(C(F)(F)F)cc21 | 400 (≈ 1630 µM) | 16 | – | > 400 | 2 | inactive | – | 16 | – | 200 (≈ 813 µM) | 16 mm | > 400 | > 400 | 16 | 13 mm | 25 (≈ 102 µM) | 16 | 14 | 8 | 47 | MBC (Staphylococcus aureus): 100 µg/mL (≈ 406 µM); MBC [19]: 50 µg/mL (≈ 203 µM); MBC (Enterococcus faecalis): 50 µg/mL (≈ 203 µM)
C[Si]1(C)OB(O)c2cc3c(c(F)c21)COB3O | 200 (≈ 794 µM) | 16 | 8 | > 400 | 8 | inactive | 32 | 16 | > 64 | 400 (≈ 1590 µM) | inactive | > 400 | > 400 | 32 | inactive | 50 (≈ 198 µM) | 64 | 16 | 8 | 29 | MBC (Staphylococcus aureus): 400 µg/mL (≈ 1590 µM); viability at 72 h, 16 ug/ml [4]: 100%; MIC (Pseudomonas aeruginosa [11]): > 64 µg/mL; MBC [19]: 400 µg/mL (≈ 1590 µM); inhibition zone (IZ) [14]: 12 mm; MIC (Escherichia coli [18]): 32 µg/mL
C[Si]1(C)OB(O)c2ccc(B(O)O)cc21 | 400 (≈ 1800 µM) | 8 | 4 | > 400 | 4 | inactive | 16 | 8 | 64 | > 400 | inactive | > 400 | > 400 | 4 | inactive | 200 (≈ 901 µM) | 16 | 12 | 2 | 19 | MBC (Staphylococcus aureus): 200 µg/mL (≈ 901 µM); viability at 72 h, 16 ug/ml [4]: 120%; MIC (Pseudomonas aeruginosa [11]): > 64 µg/mL; MBC [19]: 100 µg/mL (≈ 451 µM); inhibition zone (IZ) [14]: 18 mm; MIC (Escherichia coli [18]): 32 µg/mL; MBC (Enterococcus faecalis): 400 µg/mL (≈ 1800 µM)
C[Si]1(C)OB(O)c2c(F)c(F)c(F)c(F)c21 | 400 (≈ 1600 µM) | 16 | 16 | > 400 | 2 | 18 mm | 32 | 32 | > 64 | 50 (≈ 200 µM) | 14 mm | > 400 | > 400 | 16 | 12 mm | 200 (≈ 800 µM) | 32 | 11 | 16 | 20 | MIC (Pseudomonas aeruginosa [11]): > 64 µg/mL; inhibition zone (IZ) [14]: 13 mm; MIC (Escherichia coli [18]): 32 µg/mL
C[Si]1(C)OB(O)c2c(F)c3c(c(F)c21)B(O)OC3 | 50 (≈ 185 µM) | 8 | 16 | 400 (≈ 1480 µM) | 4 | inactive | 32 | 8 | 64 | > 400 | inactive | > 400 | 50 (≈ 185 µM) | 16 | 15 mm | 25 (≈ 92.6 µM) | 8 | 28 | 8 | 29 | MIC (Pseudomonas aeruginosa [11]): > 64 µg/mL; inhibition zone (IZ) [14]: 12 mm; MIC (Escherichia coli [18]): 32 µg/mL
C[Si]1(C)OB(O)c2ccc(Cl)c(Cl)c21 | 200 (≈ 810 µM) | 32 | – | > 400 | 4 | inactive | – | 64 | – | 25 (≈ 101 µM) | 47 mm | > 400 | > 400 | 32 | inactive | 25 (≈ 101 µM) | 64 | 28 | 64 | 33 | MBC (Staphylococcus aureus): 100 µg/mL (≈ 405 µM); MBC [19]: 50 µg/mL (≈ 202 µM); MBC (Enterococcus faecalis): 400 µg/mL (≈ 1620 µM)
